Reference: paper PMC5515376 (Nature, 2016)
Like-named read-outs stand apart in the source and are kept apart here.

Columns and labels:
P. falciparum Dd2 = test: In vitro P. falciparum blood-stage growth inhibition assay; format: cell-based, Plasmodium falciparum
[1] = system: Mammalian cells (HepG2, A549, and HEK293); test: Mammalian cell cytotoxicity; format: cell-based; settings: initial characterization
Summary of the method: (§1)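 HepG2, A549 or HEK293 cells were grown in DMEM with 10% FBS and 1% antibiotic–antimycotic and tested mycoplasma-free. Cells (1 × 10^6) were seeded one day before treatment. They were exposed to ascending compound doses for 72 h, and viability was read by CellTiter-Glo.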

[2] = system: P. falciparum 3D7 stage IV–V gametocytes; test: In vitro transmission-blocking assay; format: cell-based, Plasmodium falciparum
Summary of the method: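 3D7 cultures were treated 3 days with 50 mM N-acetyl-D-glucosamine to remove asexual parasites. Stage IV–V gametocytes were then isolated on a discontinuous Percoll gradient. Gametocytes (1.0 × 10^5 per well) were incubated with compound for 72 h. Viability was measured by CellTiter-Glo luminescence.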

Solubility assay in PBS = format: physicochemical; settings: for PBS solubility: PBS pH 7.4 with 1% DMSO
Summary of the method: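 Compound was prepared at 100 µM in triplicate, both in 100% DMSO and in PBS pH 7.4 with 1% DMSO. Samples were shaken at 750 r.p.m. for 18 h at room temperature. Analysis was by UPLC–MS with single-ion detection. PBS response was fitted to a two-point calibration built from the DMSO samples.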

P. falciparum NITD609^R = test: Blood-stage growth inhibition, P. falciparum NITD609^R strain; format: cell-based, Plasmodium falciparum
Summary of the method: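 Asexual blood-stage parasites were cultured to 3–8% parasitaemia, counted on Giemsa smears, and diluted in medium to 2.0% parasitaemia and 2.0% haematocrit. This suspension was added to compound dispensed from DMSO, giving a final 1% parasitaemia and 1% haematocrit, with mefloquine as control. Plates were incubated for 72 h at 37 °C. Growth was read by SYBR Green I fluorescence in Tris/EDTA/saponin/Triton X-100 lysis buffer.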

[3] = system: parasite cytosolic Na^+ concentration; test: Parasite cytosolic Na+ concentration measurement; format: cell-based, Plasmodium falciparum; settings: after treatment
[4] = Plasma protein binding assay; format: in vitro ADME
Summary of the method: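 Binding was measured by equilibrium dialysis in a RED device. Compound at 5 µM, in duplicate, was placed in mouse plasma (0.95% acetonitrile, 0.05% DMSO) against PBS pH 7.4. Incubation was 5 h at 37 °C with 350 r.p.m. orbital shaking. Both sides were analysed by UPLC–MS with single-ion detection.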

hERG channel = hERG channel (Homo sapiens, UniProt Q12809); test: hERG channel inhibition assay; format: cell-based; settings: read-out: hERG IC50; IKr
hERG channel, sequence (Q12809 whole entry): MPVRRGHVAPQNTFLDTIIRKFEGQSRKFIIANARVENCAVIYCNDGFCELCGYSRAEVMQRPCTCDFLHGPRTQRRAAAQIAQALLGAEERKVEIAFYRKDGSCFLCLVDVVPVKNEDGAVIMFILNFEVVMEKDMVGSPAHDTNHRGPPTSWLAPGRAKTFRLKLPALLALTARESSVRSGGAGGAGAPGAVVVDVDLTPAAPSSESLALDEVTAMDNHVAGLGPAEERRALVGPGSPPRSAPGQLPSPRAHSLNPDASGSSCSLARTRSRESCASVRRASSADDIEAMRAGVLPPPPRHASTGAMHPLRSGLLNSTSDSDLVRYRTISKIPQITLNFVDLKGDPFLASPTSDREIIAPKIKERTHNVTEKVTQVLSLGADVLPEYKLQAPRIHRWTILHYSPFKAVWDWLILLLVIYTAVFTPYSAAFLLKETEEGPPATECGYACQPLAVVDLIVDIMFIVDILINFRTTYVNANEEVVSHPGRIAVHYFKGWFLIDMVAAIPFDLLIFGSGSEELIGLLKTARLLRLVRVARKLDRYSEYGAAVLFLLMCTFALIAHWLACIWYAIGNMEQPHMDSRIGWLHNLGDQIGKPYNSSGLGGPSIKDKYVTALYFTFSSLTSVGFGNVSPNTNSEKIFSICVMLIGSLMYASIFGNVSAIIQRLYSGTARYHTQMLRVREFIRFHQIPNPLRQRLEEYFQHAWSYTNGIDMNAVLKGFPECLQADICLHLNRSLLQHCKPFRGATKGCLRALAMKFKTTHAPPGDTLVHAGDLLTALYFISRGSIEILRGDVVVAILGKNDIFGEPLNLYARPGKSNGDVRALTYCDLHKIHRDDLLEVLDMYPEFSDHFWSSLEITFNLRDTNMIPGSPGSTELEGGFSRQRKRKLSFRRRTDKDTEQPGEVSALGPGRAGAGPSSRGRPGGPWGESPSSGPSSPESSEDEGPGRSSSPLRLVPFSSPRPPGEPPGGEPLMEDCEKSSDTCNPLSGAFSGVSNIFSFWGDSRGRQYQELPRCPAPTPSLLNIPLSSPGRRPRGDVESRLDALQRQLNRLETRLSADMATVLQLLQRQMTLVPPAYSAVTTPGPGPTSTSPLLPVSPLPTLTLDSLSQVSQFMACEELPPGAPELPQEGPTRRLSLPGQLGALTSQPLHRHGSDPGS
Summary of the method: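 hERG current was measured in hERG-expressing cell lines by automated patch clamp (QPatch-HTX).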

[5] = Metabolic stability assay, mouse liver microsomes; format: in vitro ADME
Summary of the method: (§2)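 Liver microsomes (0.2 mg ml−1) were incubated with compound (0.5 and 5 µM) plus NADPH for 0, 10 and 90 min. Human microsomes or mouse CD-1 microsomes were used, as named in each line. Compound depletion was measured by LC–MS/MS and used to estimate Km, Vmax and half-life.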

[6] = Mouse pharmacokinetics assay; format: in vivo; settings: CD-1 mice; for AUC0-t: t = 24 h
Summary of the method: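 Female CD-1 mice received single intravenous and oral doses. Parameters were estimated by non-compartmental analysis.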

[7] = Metabolic stability assay, human liver microsomes; format: in vitro ADME
Summary of the method: as §2

HepG2 cell line = test: Mammalian cell cytotoxicity assay; format: cell-based, human; settings: for CC50: read-out: HepG2 CC50, 72 h; for Cytotoxicity: HepG2 cell line
Summary of the method: as §1

[8] = system: P. berghei (ANKA) liver stage; test: In vitro P. berghei liver-stage assay; format: cell-based, Plasmodium berghei; settings: P. berghei (ANKA), Liver stage
Summary of the method: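 HepG2 cells (~17,500 per well, in duplicate) were cultured 18–24 h, then the medium was exchanged and compound added. After 1 h, 4,000 P. berghei ANKA GFP–luc sporozoites per well were added, freshly dissected from A. stephensi mosquitoes. Plates were spun 10 min at 1,000 r.p.m. and incubated 48 h at 37 °C. Parasite load was read by Bright-Glo luminescence.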

[9] = system: P. falciparum (NF54) gametocytes; test: In vitro transmission-blocking imaging assay; format: cell-based, Plasmodium falciparum
Summary of the method: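 Highly synchronous NF54 pf-LUC-GFP gametocytes were induced from a single asexual cycle. They were exposed to 16 compound doses, with final controls of 0.4% DMSO and 5 µM puromycin, for 72 h at 37 °C under 5% CO2/5% O2/90% N2 and 60% humidity. MitoTracker Red CM-H2XRos was then added overnight, and plates were imaged after ≥1 h at room temperature. IC50 came from a 4-parameter variable-slope fit.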

[10] = system: P. falciparum (NF54) male and female stage-V gametocytes; test: Dual gamete formation assay; format: cell-based, Plasmodium falciparum
[11] = system: P. falciparum (NF54) liver stage; test: In vitro P. falciparum liver-stage assay; format: cell-based, Plasmodium falciparum
[12] = read-out: PfDd2 EC50, asexual blood-stage parasites (Dd2), SAR table
[13] = read-out: Pf, Dd2 EC50, blood stage
[14] = printed in the IV (3) column, PO (10) vs IV (3) mg/kg
[15] = P. falciparum (Dd2), Blood stage

COc1ccc(NC(=O)N2CCCCN3[C@H](CO)[C@H](c4ccc(C#Cc5ccccc5C#N)cc4)[C@@H]3C2)cc1 [BRC4873]
EC50 (P. falciparum Dd2; [12]): 261 nM

COc1ccc(-c2ccccc2[C@H]2[C@@H](C#N)N(C(=O)C3CCCC3)[C@H]2CO)cc1 [BRD0026]
Cytotoxicity (in words) [1]: low cytotoxicity | EC50 ([2]; read-out: EC50, late-sexual blood stages, in vitro): 1980 nM | EC50 (P. falciparum Dd2; read-out: EC50, asexual blood stages, in vitro): 346 nM | Solubility (in words) (Solubility assay in PBS; initial characterization): good solubility | Potency against Pf NITD609^R (P. falciparum NITD609^R; relative to Dd2): selectively reduced potency | EC50 (P. falciparum NITD609^R; strain carrying a point mutation in P. falciparum ATPase4): 1770 nM | Parasite cytosolic Na^+ concentration [3]: rapid increase

COc1ccc(NC(=O)N2CCCCCN3[C@H](CO)[C@H](c4ccc(C#Cc5ccccc5)cc4)[C@@H]3C2)cc1 [BRD0185]
EC50 (P. falciparum Dd2; [12]): 87 nM

COc1ccc(NC(=O)N2CCCCN3[C@H](CN)[C@H](c4ccc(C#Cc5ccccc5)cc4)[C@@H]3C2)cc1 [BRD1095]
Mouse Plasma protein binding [4]: 99.3% | IC50 (hERG channel): 5100 nM | Mouse Clint [5]: < 20 µL/min/mg | EC99.9 (P. falciparum Dd2; P. falciparum Dd2): 60 nM | EC50 (P. falciparum Dd2; [13]): 10 nM | EC50 (P. falciparum Dd2; [12]): 10 nM | PBS solubility (Solubility assay in PBS): 25 µM | AUC0-inf ([6]; IV (3) mg/kg): 14.9 µM·h | CL ([6]; IV (3) mg/kg): 6.7 mL/min/kg | MRT0-inf ([6]; IV (3) mg/kg): 39.2 h | Vss ([6]; IV (3) mg/kg): 16 L/kg | AUC0-t ([6]; IV (3) mg/kg): 7 ^¶ µM*hr | Cmax ([6]; PO (10) mg/kg): 600 nM | T1/2 ([6]; PO (10) mg/kg): 28.8 h | Tmax ([6]; PO (10) mg/kg): 4 h | AUC0-t ([6]; PO (10) mg/kg): 11.7 ^¶ µM*hr | F [6, 14]: 50% | Human Clint [7]: < 20 µL/min/mg | CC50 (HepG2 cell line): 15600 nM

COc1ccc(NC(=O)N2CCCCN3[C@H](CO)[C@H](c4ccc(C#Cc5ccccc5)cc4)[C@]3(CO)C2)cc1 [BRD2936]
EC50 (P. falciparum Dd2; [12]): 1870 nM

COc1ccc(NC(=O)N2CCCCN3[C@H](COCCC(=O)O)[C@H](c4ccc(C#Cc5ccccc5)cc4)[C@@H]3C2)cc1 [BRD3316]
IC50 (hERG channel): > 10000 nM | Mouse Clint [5]: 38 µL/min/mg | EC50 (P. falciparum Dd2; [15]): 19 nM | EC50 (P. falciparum Dd2; [13]): 23 nM | EC50 (P. falciparum Dd2; [12]): 22 nM | PBS solubility (Solubility assay in PBS): 91 µM | AUC0-inf ([6]; IV (3.2) mg/kg): 13.2 µM·h | CL ([6]; IV (3.2) mg/kg): 7.1 mL/min/kg | MRT0-inf ([6]; IV (3.2) mg/kg): 3.3 h | T1/2 ([6]; IV (3.2) mg/kg): 2.3 h | Vss ([6]; IV (3.2) mg/kg): 1.4 L/kg | AUC0-inf ([6]; PO (13) mg/kg): 33.5 µM·h | Cmax ([6]; PO (13) mg/kg): 6800 nM | F ([6]; PO (13) mg/kg): 63% | MRT0-inf ([6]; PO (13) mg/kg): 3.9 h | T1/2 ([6]; PO (13) mg/kg): 2.4 h | Tmax ([6]; PO (13) mg/kg): 1 h | AUC0-t ([6]; PO (13) mg/kg): 33.5 ^¶ µM*hr | Human Clint [7]: 34 µL/min/mg | Cytotoxicity (HepG2 cell line): no significant cytotoxicity | CC50 (HepG2 cell line): > 50000 nM

COc1ccc(NC(=O)N2CCCCN3[C@H](CO)[C@H](c4ccc(C#Cc5ccccc5)cc4)[C@@H]3C2)cc1 [BRD3444]
Mouse Plasma protein binding [4]: 99.9% | IC50 (hERG channel): 5200 nM | EC50 [8]: 140 nM | EC50 ([9]; read-out: EC50, early (E, stages I–III) gametocytes): 282 nM | EC50 ([9]; read-out: EC50, late (L, stages IV–V) gametocytes): 1440 nM | EC50 ([2]; P. falciparum (3D7), Gametocyte (IV-V)): 663 nM | Mouse Clint [5]: 248 µL/min/mg | EC50 (P. falciparum Dd2; [15]): 9 nM | EC50 (P. falciparum Dd2; [13]): 9 nM | EC50 (P. falciparum Dd2; [12]): 11 nM | Potency across P. falciparum Dd2, PfscDHODH and Pf NITD609^R (P. falciparum Dd2; three P. falciparum strains): equipotent | PBS solubility (Solubility assay in PBS): < 1 µM | EC50 ([10]; read-out: EC50, gamete formation, female (F)): 804 nM | EC50 ([10]; read-out: EC50, gamete formation, male): ~1000 nM | AUC0-inf ([6]; IV (3) mg/kg): 1.4 µM·h | CL ([6]; IV (3) mg/kg): 72 mL/min/kg | MRT0-inf ([6]; IV (3) mg/kg): 2.8 h | T1/2 ([6]; IV (3) mg/kg): 3.7 h | Vss ([6]; IV (3) mg/kg): 12 L/kg | AUC0-t ([6]; IV (3) mg/kg): 1.2 ^¶ µM*hr | AUC0-inf ([6]; PO (10) mg/kg): 4 µM·h | Cmax ([6]; PO (10) mg/kg): 600 nM | T1/2 ([6]; PO (10) mg/kg): 3.2 h | Tmax ([6]; PO (10) mg/kg): 0.5 h | AUC0-t ([6]; PO (10) mg/kg): 4 ^¶ µM*hr | F [6, 14]: 86% | EC50 [11]: 1310 nM | Human Clint [7]: 142 µL/min/mg | Cytotoxicity (HepG2 cell line): no significant cytotoxicity | CC50 (HepG2 cell line): > 50000 nM

COc1ccc(NC(=O)N2CCCCN3[C@H](CN(C)C(C)C)[C@H](c4ccc(C#Cc5ccccc5)cc4)[C@@H]3C2)cc1 [BRD4716]
EC50 (P. falciparum Dd2; [12]): 24 nM
